# Measurements taken from ChEMBL document CHEMBL1123677, “Structure-activity studies of 5-[[4-(4,5-dihydro-2-oxazolyl) phenoxy]alkyl]-3-methylisoxazoles: inhibitors of picornavirus uncoating” (J Med Chem, 1987).
# Activity calls are given as the source filed them. No cut-off for these calls is given here.
# Columns and labels:
# [1] = Partition coefficient (logP); type: physicochemical; details: octanol/water
# rhinovirus A2 [2] = assay: Antirhinovirus activity was assessed and the maximum testable concentration that causes no apparent effects on the cell monolayers was determined against HRV-2 virus in vitro.; type: functional, human rhinovirus type 2
# rhinovirus A2 [3] = assay: Antirhinovirus activity was determined by the ability to inhibit the HRV-2 (human rhinovirus type -2) virus by plaque reduction assay in vitro; type: functional; details: Rhinovirus A
# How it was run: (§1)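 Plaque reduction assay against human rhinovirus type 2 (HRV-2), following an earlier reported method. The value is the MIC, the minimum inhibitory concentration.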
# Human rhinovirus sp. = assay: Mean of MIC's was determined for the five types of virus like HRV-2, HRV-1A,HRV-22,HRV-41 and HRV-50; type: functional
# How it was run: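 MIC measured by plaque reduction against HRV-2 first. The value is the mean of the MICs across these five serotypes.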
# rhinovirus B14 [4] = assay: Tested for antirhinoviral activity against the rhinovirus serotype 14; type: functional, human rhinovirus type 14; details: Rhinovirus B
# How it was run: (§2)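 Selected compounds were tested across a 15-serotype rhinovirus panel: the five secondary serotypes plus 10 more. An MIC was recorded for each serotype. MIC80, the concentration inhibiting 80% of serotypes tested, was also derived from this panel.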
# rhinovirus A2 [5] = assay: Tested for antirhinoviral activity against the rhinovirus serotype 2; type: functional, human rhinovirus type 2; details: Rhinovirus A; how it was run: as §2
# rhinovirus A21 [6] = assay: Tested for antirhinoviral activity against the rhinovirus serotype 21; type: functional; details: Rhinovirus A; how it was run: as §2
# rhinovirus A22 [7] = assay: Tested for antirhinoviral activity against the rhinovirus serotype 22; type: functional; details: Rhinovirus A; how it was run: as §2
# rhinovirus A25 [8] = assay: Tested for antirhinoviral activity against the rhinovirus serotype 25; type: functional; details: Rhinovirus A; how it was run: as §2
# rhinovirus A30 [9] = assay: Tested for antirhinoviral activity against the rhinovirus serotype 30; type: functional; details: Rhinovirus A; how it was run: as §2
# rhinovirus A41 [10] = assay: Tested for antirhinoviral activity against the rhinovirus serotype 41; type: functional; details: Rhinovirus A; how it was run: as §2
# rhinovirus A50 [11] = assay: Tested for antirhinoviral activity against the rhinovirus serotype 50; type: functional; details: Rhinovirus A; how it was run: as §2
# rhinovirus B6 [12] = assay: Tested for antirhinoviral activity against the rhinovirus serotype 6; type: functional; details: Rhinovirus B; how it was run: as §2
# rhinovirus A67 [13] = assay: Tested for antirhinoviral activity against the rhinovirus serotype 67; type: functional; details: Rhinovirus A; how it was run: as §2
# rhinovirus B86 [14] = assay: Tested for antirhinoviral activity against the rhinovirus serotype 86; type: functional; details: Rhinovirus B; how it was run: as §2
# rhinovirus A89 [15] = assay: Tested for antirhinoviral activity against the rhinovirus serotype 89; type: functional, human rhinovirus type 89; details: Rhinovirus A; how it was run: as §2
# rhinovirus A15 [16] = assay: Tested for antirhinoviral activity against the rhinovirus serotype 15; type: functional; details: Rhinovirus A; how it was run: as §2
# Human rhinovirus 1A [17] = assay: Tested for antirhinoviral activity against the rhinovirus serotype 1A; type: functional; how it was run: as §2
# rhinovirus A1B [18] = assay: Tested for antirhinoviral activity against the rhinovirus serotype 1B; type: functional, human rhinovirus type 1b; details: Rhinovirus A; how it was run: as §2
# [19] = test system: human rhinovirus (15-serotype panel); assay: Antirhinovirus activity was determined by the ability to inhibit the growth of 80% of a panel of 15 human rhinovirus serotypes
# rhinovirus A25 [20] = assay: Tested for antirhinoviral activity against the rhinovirus serotype 25; IA is inactive; type: functional, organism-based; how it was run: as §2
# rhinovirus A2 [21] = assay: Antiviral activity determined by ability to inhibit the HRV-2( human rhinovirus type -2) virus by plaque reduction assay in vitro; type: functional; details: Rhinovirus A; how it was run: as §1
# rhinovirus A1B [22] = assay: Tested for antirhinoviral activity against the rhinovirus serotype 1B; IA is inactive; type: functional, organism-based; details: human rhinovirus type 1b; how it was run: as §2
# rhinovirus A2 [23] = assay: Expanded antirhinoviral activity against the rhinovirus serotype 2; type: functional, human rhinovirus type 2; details: Rhinovirus A; how it was run: as §2
# rhinovirus A21 [24] = assay: Expanded antirhinoviral activity against the rhinovirus serotype 21; type: functional; details: Rhinovirus A; how it was run: as §2
# rhinovirus A22 [25] = assay: Expanded antirhinoviral activity against the rhinovirus serotype 22; type: functional; details: Rhinovirus A; how it was run: as §2
# rhinovirus A25 [26] = assay: Expanded antirhinoviral activity against the rhinovirus serotype 25; type: functional; details: Rhinovirus A; how it was run: as §2
# rhinovirus A30 [27] = assay: Expanded antirhinoviral activity against the rhinovirus serotype 30; type: functional; details: Rhinovirus A; how it was run: as §2
# rhinovirus A41 [28] = assay: Expanded antirhinoviral activity against the rhinovirus serotype 41; type: functional; details: Rhinovirus A; how it was run: as §2
# rhinovirus A50 [29] = assay: Expanded antirhinoviral activity against the rhinovirus serotype 50; type: functional; details: Rhinovirus A; how it was run: as §2
# rhinovirus B6 [30] = assay: Expanded antirhinoviral activity against the rhinovirus serotype 6; type: functional; details: Rhinovirus B; how it was run: as §2
# rhinovirus A67 [31] = assay: Expanded antirhinoviral activity against the rhinovirus serotype 67; type: functional; details: Rhinovirus A; how it was run: as §2
# rhinovirus B86 [32] = assay: Expanded antirhinoviral activity against the rhinovirus serotype 86; type: functional; details: Rhinovirus B; how it was run: as §2
# rhinovirus A89 [33] = assay: Expanded antirhinoviral activity against the rhinovirus serotype 89; type: functional, human rhinovirus type 89; details: Rhinovirus A; how it was run: as §2
# rhinovirus B14 [34] = assay: Expanded antirhinoviral activity against the rhinovirus serotype 14; type: functional, human rhinovirus type 14; details: Rhinovirus B; how it was run: as §2
# rhinovirus A15 [35] = assay: Expanded antirhinoviral activity against the rhinovirus serotype 15; type: functional; details: Rhinovirus A; how it was run: as §2
# rhinovirus A1B [36] = assay: Expanded antirhinoviral activity against the rhinovirus serotype 1B; type: functional, human rhinovirus type 1b; details: Rhinovirus A; how it was run: as §2
# Human rhinovirus 1A [37] = assay: Expanded antirhinoviral activity against the rhinovirus serotype 1A; type: functional; how it was run: as §2
Compound,logP [1],MIC (rhinovirus A2 [3]) [µM],MIC (Human rhinovirus sp.) [µM],MIC (rhinovirus B14 [4]) [µM],MIC (rhinovirus A2 [5]) [µM],MIC (rhinovirus A21 [6]) [µM],MIC (rhinovirus A22 [7]) [µM],MIC (rhinovirus A30 [9]) [µM],MIC (rhinovirus A41 [10]) [µM],MIC (rhinovirus A50 [11]) [µM],MIC (rhinovirus B6 [12]) [µM],MIC (rhinovirus A67 [13]) [µM],MIC (rhinovirus B86 [14]) [µM],MIC (rhinovirus A89 [15]) [µM],MIC (rhinovirus A15 [16]) [µM],MIC (Human rhinovirus 1A [17]) [µM],MIC (rhinovirus A1B [18]) [µM],MIC80 [19] [µM],MIC (rhinovirus A2 [21]) [µM],MTL (rhinovirus A2 [2]) [µM],other results
Cc1cc(CCCCCOc2ccc(C3=NCCO3)cc2C)on1,4.4,0.1,1.4,0.6,0.09,0.06,0.2,0.05,4.3,0.3,0.6,0.2,0.6,0.06,0.2,2,0.3,0.6,,19,MIC (rhinovirus A25 [8]): 6.7 µM
COc1cc(C2=NCCO2)ccc1OCCCCCc1cc(C)no1,3.44,,4.5,1.7,0.3,0.2,0.8,0.2,14,0.4,1,1,1.9,0.7,0.6,6.7,1.8,1.9,0.3,37,IA (rhinovirus A25 [20]): inactive
Cc1cc(CCCCCOc2ccc(C3=NCCO3)cc2)on1,,,5.2,0.7,1.1,1.2,0.9,0.3,15,1.5,0.06,2.4,0.2,0.4,1.5,7,,7,1.1,9.9,MIC (rhinovirus A25 [20]): inactive; MIC (rhinovirus A1B [22]): inactive

# These reach a lower MIC (Human rhinovirus sp.). Values come first.
logP [1],MIC (rhinovirus A2 [3]) [µM],MIC (Human rhinovirus sp.) [µM],MIC (rhinovirus B14 [4]) [µM],MIC (rhinovirus A2 [5]) [µM],MIC (rhinovirus A21 [6]) [µM],MIC (rhinovirus A22 [7]) [µM],MIC (rhinovirus A30 [9]) [µM],MIC (rhinovirus A41 [10]) [µM],MIC (rhinovirus A50 [11]) [µM],MIC (rhinovirus B6 [12]) [µM],MIC (rhinovirus A67 [13]) [µM],MIC (rhinovirus B86 [14]) [µM],MIC (rhinovirus A89 [15]) [µM],MIC (rhinovirus A15 [16]) [µM],MIC (Human rhinovirus 1A [17]) [µM],MIC (rhinovirus A1B [18]) [µM],MIC80 [19] [µM],MIC (rhinovirus A2 [21]) [µM],Compound,MTL (rhinovirus A2 [2]) [µM],other results
4.42,0.04,0.4,2,0.05,0.01,0.05,0.08,1.4,0.1,1.1,0.2,1.4,0.02,0.2,0.5,0.1,1.4,,Cc1cc(CCCCCOc2ccc(C3=NCCO3)cc2Br)on1,7.9,MIC (rhinovirus A25 [8]): 1.8 µM
3.49,,0.7,,,,,,,,,,,,,,,1.8,0.04,Cc1cc(CCCCCOc2ccc(C3=NCCO3)cc2[N+](=O)[O-])on1,3.9,MIC (rhinovirus A2 [23]): 0.06 µM; MIC (rhinovirus A21 [24]): 0.06 µM; MIC (rhinovirus A22 [25]): 0.1 µM; MIC (rhinovirus A25 [26]): 1.9 µM; MIC (rhinovirus A30 [27]): 0.1 µM; MIC (rhinovirus A41 [28]): 2 µM; MIC (rhinovirus A50 [29]): 0.2 µM; MIC (rhinovirus B6 [30]): 1.6 µM; MIC (rhinovirus A67 [31]): 0.2 µM; MIC (rhinovirus B86 [32]): 2 µM; MIC (rhinovirus A89 [33]): 0.06 µM; MIC (rhinovirus B14 [34]): 1.8 µM; MIC (rhinovirus A15 [35]): 0.3 µM; MIC (rhinovirus A1B [36]): 0.2 µM; MIC (Human rhinovirus 1A [37]): 0.9 µM
